Source: ChEMBL document CHEMBL1649277, “Inhibition of herpesvirus replication by 5-substituted 4'-thiopyrimidine nucleosides” (Antimicrob Agents Chemother, 2009)

Experiments:
[1] = Cytotoxicity against HFF after 3 days by MTS assay; type: cell-based; conditions: human, HFF cells
[2] = tested on: Human alphaherpesvirus 2; assay: Antiviral activity against HSV2 MS infected in HFF after 3 days by plaque reduction assay; type: functional, organism-based; conditions: Human alphaherpesvirus 2, MS, 72 h
Summary of the method: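 Confluent primary HFF monolayers (passage <10), triplicate wells, virus dosed at 20–30 plaques/well. Adsorption was 1 h with rocking every 15 min. Six serial dilutions, top 100 μM, were made in MEM with 2% FBS plus pooled human immunoglobulin. After 3 days, wells were stained with 0.1% crystal violet in 20% methanol and plaques counted microscopically. EC50 was interpolated.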

[3] = tested on: HFF; assay: Antiproliferative activity against HFF after 3 days by Coulter counting analysis; type: cell-based; conditions: Homo sapiens, 72 h
Summary of the method: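 HFF seeded at 2.5 × 10^4 cells/well and allowed 24 h before compound dilutions in growth medium were added. Cells were incubated 72 h at 37°C, detached with trypsin-EDTA, and viable cells counted with a Coulter Counter in triplicate wells. The mean cell number gave the concentration reducing cell number by 50%.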

[4] = tested on: Human alphaherpesvirus 1; assay: Antiviral activity against HSV1 E377 infected in HFF after 3 days by plaque reduction assay; type: functional, organism-based; conditions: Human alphaherpesvirus 1, E377, 72 h
Summary of the method: (§1)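 Confluent HFF monolayers (passage <10) were infected in triplicate wells at 20–30 plaques per well, with 1 h adsorption and rocking every 15 min. Six serial dilutions (top 100 μM) were made in MEM with 2% FBS and pooled human immunoglobulin. Cells were incubated 3 days and stained with crystal violet. Plaques were counted, and EC50 was interpolated from plaque reduction.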

[5] = tested on: Human alphaherpesvirus 1; assay: Antiviral activity against HSV1 DM2.1 harboring frameshift mutation in TK infected in HFF after 3 days by plaque reduction assay; type: functional, organism-based; conditions: Human alphaherpesvirus 1, DM2.1, 72 h; summary of the method: as §1
[6] = tested on: Human alphaherpesvirus 1; assay: Antiviral activity against HSV1 PAA5 harboring polymerase R842S mutant gene infected in HFF after 3 days by plaque reduction assay; type: functional, organism-based; conditions: Human alphaherpesvirus 1, PAA5, 72 h; summary of the method: as §1
[7] = tested on: Human alphaherpesvirus 1; assay: Antiviral activity against HSV1 SC16-S1 harboring TK A265T/C336Y mutant gene infected in HFF after 3 days by plaque reduction assay; type: functional, organism-based; conditions: Human alphaherpesvirus 1, SC16-S1, 72 h; summary of the method: as §1
[8] = tested on: Human alphaherpesvirus 1; assay: Antiviral activity against HSV1 B-2006 harboring frameshift mutation at Q185 in TK infected in HFF after 3 days by plaque reduction assay; type: functional, organism-based; conditions: Human alphaherpesvirus 1, B-2006, 72 h; summary of the method: as §1
[9] = tested on: Human alphaherpesvirus 2; assay: Antiviral activity against HSV2 AG-3 harboring TK Q105P mutant gene infected in HFF after 3 days by plaque reduction assay; type: functional, organism-based; conditions: Human alphaherpesvirus 2, AG-3, 72 h; summary of the method: as §1
[10] = tested on: Human alphaherpesvirus 2; assay: Antiviral activity against HSV2 12247 harboring TK C337Y mutant gene infected in HFF after 3 days by plaque reduction assay; type: functional, organism-based; conditions: Human alphaherpesvirus 2, 12247, 72 h; summary of the method: as §1
[11] = tested on: Human alphaherpesvirus 2; assay: Antiviral activity against HSV2 13077 harboring TK R223H mutant gene infected in HFF after 3 days by plaque reduction assay; type: functional, organism-based; conditions: Human alphaherpesvirus 2, 13077, 72 h; summary of the method: as §1
[12] = tested on: Human alphaherpesvirus 2; assay: Antiviral activity against HSV2 11680 harboring TK R223H mutant gene infected in HFF after 3 days by plaque reduction assay; type: functional, organism-based; conditions: Human alphaherpesvirus 2, 11680, 72 h; summary of the method: as §1
[13] = tested on: Human alphaherpesvirus 2; assay: Antiviral activity against 4'-thioIDU-resistant HSV2 infected in HFF after 3 days by plaque reduction assay; type: functional, organism-based; conditions: Human alphaherpesvirus 2, 72 h; summary of the method: as §1
[14] = tested on: Human alphaherpesvirus 2; assay: Selectivity ratio of EC50 for 4'-thioIDU-resistant HSV2 infected in HFF to EC50 for HSV2 MS infected in HFF; type: functional
[15] = tested on: Human alphaherpesvirus 2; assay: Antiviral activity against HSV2 harboring frameshift mutation in TK infected in HFF after 3 days by plaque reduction assay; type: functional, organism-based; conditions: Human alphaherpesvirus 2, 72 h; summary of the method: as §1
[16] = tested on: Human alphaherpesvirus 1; assay: Antiviral activity against HSV1 E377 infected in HFF assessed as decrease in viral DNA accumulation after 3 days; type: functional, organism-based; conditions: Human alphaherpesvirus 1, E377, 72 h
[17] = tested on: Human alphaherpesvirus 2; assay: Antiviral activity against HSV2 MS infected in HFF assessed as decrease in viral DNA accumulation after 3 days; type: functional, organism-based; conditions: Human alphaherpesvirus 2, MS, 72 h
[18] = tested on: Human betaherpesvirus 5; assay: Antiviral activity against human cytomegalovirus AD169 infected in HFF assessed as decrease in viral DNA accumulation after 8 to 10 days; type: functional, organism-based; conditions: Human betaherpesvirus 5, AD169
[19] = tested on: Human alphaherpesvirus 3; assay: Antiviral activity against VZV Ellan infected in HFF assessed as decrease in viral DNA accumulation after 8 to 10 days; type: functional, organism-based; conditions: Human alphaherpesvirus 3, Ellan
[20] = tested on: Human gammaherpesvirus 4; assay: Antiviral activity against Epstein-Barr virus infected in human Akata cells assessed as decrease in viral DNA accumulation after 72 hrs; type: functional, organism-based; conditions: human gammaherpesvirus 4, Akata
Summary of the method: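 Latent Akata cells in RPMI 1640 with 10% FBS were induced to productive infection with 50 μg/ml goat anti-human IgG, 4 × 10^4 cells per well, with compound at 100–0.032 μM. After 72 h, NaOH/NaCl denaturation was followed by nylon membrane blotting. Viral DNA was quantified by digoxigenin-labeled probe hybridization and anti-hapten antibody detection.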

[21] = Antiviral activity against Human herpesvirus 6 GS infected in human HSB2 cells assessed as decrease in viral DNA accumulation after 7 days; type: functional, cell-based, Human herpesvirus 6 (strain GS); conditions: Human betaherpesvirus 6A, HSB2, 168 h
Summary of the method: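 HSB-2 cells (2 × 10^4/well) in RPMI 1640 with 10% FBS were infected with HHV-6A strain GS, with compound dilutions in triplicate wells, at 37°C for 7 days. Total DNA was denatured and immobilized on nylon. Viral DNA accumulation was measured by digoxigenin-labeled DNA probe hybridization and anti-hapten antibody detection.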

[22] = tested on: Human gammaherpesvirus 8; assay: Antiviral activity against Human herpesvirus 8 infected in human BCBL1 cells assessed as decrease in viral DNA accumulation after 7 days; type: functional, organism-based; conditions: Human gammaherpesvirus 8, BCBL1, 168 h
Summary of the method: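 BCBL1 cells in RPMI 1640 with 10% FBS were induced to lytic replication with phorbol 12-myristate 13-acetate (100 ng/ml final). Compound was tested in triplicate wells up to 100 μM for 7 days at 37°C. Total DNA was purified and viral DNA quantified by TaqMan qPCR. EC50 is the concentration giving 50% reduction of DNA accumulation.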

[23] = Selectivity index, ratio of CC50 for HFF to EC50 for HSV2 MS infected in HFF
[24] = tested on: Human betaherpesvirus 5; assay: Antiviral activity against human cytomegalovirus AD169 infected in HFF after 8 to 10 days by plaque reduction assay; type: functional, organism-based; conditions: Human betaherpesvirus 5, AD169
Summary of the method: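 Plaque reduction on confluent HFF monolayers in triplicate wells: 1 h adsorption, then six serial compound dilutions (top 100 μM) in MEM with 2% FBS, no immunoglobulin. Incubation was 8 days for HCMV and 10 days for VZV. Plaques were stained with 0.017% neutral red in PBS and counted microscopically. EC50 was interpolated at 50% plaque reduction.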

[25] = tested on: Human betaherpesvirus 5; assay: Antiviral activity against human cytomegalovirus RC314 harboring UL97 K355M mutant gene infected in HFF after 8 to 10 days by plaque reduction assay; type: functional, organism-based; conditions: Human betaherpesvirus 5, RC314
Summary of the method: (§2)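 Plaque reduction in confluent HFF with six serial dilutions (top 100 μM) and no immunoglobulin added. Virus was adsorbed 1 h on triplicate wells. Cells were incubated 8 days, stained with 0.017% neutral red in PBS, and plaques counted. EC50 is the concentration reducing plaque number by 50%.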

[26] = tested on: Human betaherpesvirus 5; assay: Antiviral activity against human cytomegalovirus C8914-6 harboring UL97 I244V, L595F and UL54 L501F mutant gene infected in HFF after 8 to 10 days by plaque reduction assay; type: functional, organism-based; conditions: Human betaherpesvirus 5, C8914-6; summary of the method: as §2
[27] = tested on: Human betaherpesvirus 5; assay: Antiviral activity against human cytomegalovirus 759D100 harboring deletion mutation in UL97 gene and UL54 A987G mutant gene infected in HFF after 8 to 10 days by plaque reduction assay; type: functional, organism-based; conditions: Human betaherpesvirus 5, 759D100; summary of the method: as §2
[28] = tested on: Human betaherpesvirus 5; assay: Antiviral activity against human cytomegalovirus 1117 harboring UL54 K513N mutant gene infected in HFF after 8 to 10 days by plaque reduction assay; type: functional, organism-based; conditions: Human betaherpesvirus 5, 1117; summary of the method: as §2
[29] = tested on: Human betaherpesvirus 5; assay: Antiviral activity against human cytomegalovirus VR4955 harboring UL54 T700A mutant gene infected in HFF after 8 to 10 days by plaque reduction assay; type: functional, organism-based; conditions: Human betaherpesvirus 5, VR4955; summary of the method: as §2
[30] = tested on: Human betaherpesvirus 5; assay: Antiviral activity against human cytomegalovirus PFAB300 harboring UL54 L724V mutant gene infected in HFF after 8 to 10 days by plaque reduction assay; type: functional, organism-based; conditions: Human betaherpesvirus 5, PFAB300; summary of the method: as §2

Row | Compound | CC50 at 72 h [1] [µM] | EC50 [2] [µM] | IC50 [3] [µM] | EC50 [13] [µM] | Ratio EC50 [14] | EC50 [15] [µM] | Ratio CC50/EC50 [23] | further results
1 | Nc1nc2c(ncn2COCCO)c(=O)[nH]1 [ACYCLOVIR] | > 444 | 3 | > 444 | > 440 | >100 | > 100 |  | EC50 [4]: 0.08 µM; EC50 [5]: 12 µM; EC50 [6]: 0.011 µM; EC50 [7]: 0.6 µM; EC50 [8]: 4.4 µM; EC50 [9]: 4.7 µM; EC50 [10]: 9.6 µM; EC50 [11]: 4.9 µM; EC50 [12]: 6.6 µM
2 | Nc1ccn(C[C@@H](CO)OCP(=O)(O)O)c(=O)n1.O.O [CIDOFOVIR] | > 100 | 9.5 |  | 4.7 | 1.3 | 1.2 |  | EC50 [16]: 5.5 µM; EC50 [17]: 5.1 µM; EC50 [18]: 0.4 µM; EC50 [19]: 0.5 µM; EC50 [20]: 0.48 µM; EC50 [21]: 2.7 µM; EC50 [22]: 0.064 µM
3 | Nc1nc(=O)n([C@H]2C[C@H](O)[C@@H](CO)S2)cc1Br | > 100 | 15 | > 100 |  |  |  | > 6.7 | 
4 | Nc1ccn([C@@H]2S[C@H](CO)[C@@H](O)[C@@H]2O)c(=O)n1 [THIARABINE] | > 100 | 0.9 |  |  |  |  | > 110 | 
5 | Nc1nc2c(ncn2COC(CO)CO)c(=O)[nH]1 [GANCICLOVIR] |  |  |  |  |  |  |  | EC50 [24]: 3.3 µM; EC50 [25]: 44 µM; EC50 [26]: 53 µM; EC50 [27]: 230 µM; EC50 [28]: 15 µM; EC50 [29]: 7.2 µM; EC50 [30]: 9.8 µM
6 | Cc1cn([C@H]2C[C@H](O)[C@@H](CO)S2)c(=O)[nH]c1=O [4'-THIOTHYMIDINE] | > 100 | 0.2 | < 0.03 |  |  |  | > 500 | 
7 | O=c1[nH]c(=O)n([C@H]2C[C@H](O)[C@@H](CO)O2)cc1I [IDOXURIDINE] |  | 2.4 |  | > 100 | 42 | 78 |  | 
8 | O=c1[nH]c(=O)n([C@H]2C[C@H](O)[C@@H](CO)S2)cc1C(F)(F)F | > 100 | 0.3 | 0.1 |  |  |  | > 330 | 
9 | O=c1[nH]c(=O)n([C@H]2C[C@H](O)[C@@H](CO)S2)cc1Br | > 100 | 4.8 |  |  |  |  | > 21 | 
10 | O=C(O)P(=O)(O)O [FOSCARNET] |  | 670 |  | 403 | 0.66 | 389 |  | 
